Source: PubChem BioAssay
Wee1 stabilizer: Wee1 degradation inhibitors, primary screen, cell-based, HeLa, Wee1K328M-luciferase, luminescence; AID 1321, 2008; HeLa Luc-Wee1K328M stability; 100% = proteasome inhibitor MG132 effect; hit rate 1.2% among 220,000; reporter increase, % at 5 µM; Wee1-like protein kinase (Homo sapiens), P30291;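 active means activation above the mean of all tested compounds plus 3 SD, set per screening run, cut at about 8.8% in these data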;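 further: cells exposed to compound for 20 h before luminescence read; 0% = DMSO alone and 100% = MG132 at 30 µM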
HMGR II inh: inhibitors of E. faecalis class II HMGR, primary screen, biochemical, Enterococcus faecalis. HMG-CoA reductase (Enterococcus faecalis, mvaE). inhibition, % at 10 µM. purified E. faecalis HMGR, NADPH absorbance 340 nm kinetic. hit rate 0.41% among 190,000;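 active means inhibition above a set limit, the median over all tested compounds plus 3 SD, cut at about 9.5% in these data; inconclusive means no clear call, values can overlap the other calls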;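 further: enzyme runs in reverse so mevalonate oxidation gives rising NADPH absorbance; 0% = complete reaction with DMSO and 100% = background rate lacking mevalonate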
RanGTP-Imp inh: inhibitors of RanGTP-importin-beta interaction, primary screen, biochemical, FRET, CFP-Ran, YFP-importin-beta, homogeneous; AID 2216, 2009; inhibition, % (concentration not given with the values); Ran GTPase (GTP-bound) - importin-beta complex; cell-free CFP-Ran/YFP-importin-beta FRET ratio; hit rate 1.1% among 300,000;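 active means more than half of the replicate wells show a fall in the fluorescence ratio signal beyond about 16%, limit read from the data, passing the limit was not always enough; inconclusive means exactly half of the replicate wells pass the set limit; inactive means fewer than half of replicates pass the limit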;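 further: 0% = DMSO wells and 100% = Ran loaded with GDP instead of GTP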
Runt-SMMHC FRET: inhibitors of RUNX1 Runt–CBFb-SMMHC binding, primary screen, biochemical, FRET, Cerulean-Runt, Venus-CBFb-SMMHC, uHTS | Runt-related transcription factor 1 (Homo sapiens) + Core-binding factor subunit beta … | Cerulean-Runt/Venus-CBFb-SMMHC FRET ratio 530/480, 1 h | inhibition, % at 20 µM | hit rate 0.74% among 220,000;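 active means mean inhibition across duplicate retests at 20 µM reaching about 50%, limit read from the data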;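 further: 0% = DMSO wells and 100% = wells with excess untagged CBFb-SMMHC; inhibitors lower the FRET ratio by blocking Runt binding to CBFb-SMMHC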
Runt-CBFb FRET: inhibitors of RUNX1 Runt–CBFb binding, primary screen, biochemical, FRET, Cerulean-Runt, Venus-CBFb, uHTS | Runt-related transcription factor 1 (Homo sapiens) + Core-binding factor subunit beta … | Cerulean-Runt/Venus-CBFb FRET ratio 530/480, 1 h | inhibition, % at 20 µM | hit rate 0.46% among 220,000;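 active means inhibition over about 50% at 20 µM in the single-dose screen, limit read from the data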;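 further: 0% = DMSO wells and 100% = excess unlabeled CBFb competitor control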
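Assay system: Cerulean-tagged RUNX1 Runt domain (FRET donor) fusion protein / Amount: 100 nM each of Venus-CBFb and Cerulean-Runt domain / Medium: Tris buffer pH 7.5 with salts and BSA / Also added: Venus-CBFb 100 nM / Schedule: 1 h complex formation plus 1 h compound treatment, room temperature / Signal: FRET fluorescence / Read-out: loss of energy transfer signal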
PHOSPHO1 inh: PubChem AID 1565 | hit rate 1.1% among 290,000 | recombinant PHOSPHO1, absorbance phosphatase assay | inhibition, % at 13.3 µM | Phosphoethanolamine/phosphocholine phosphatase (Homo sapiens), Q8TCT1; in the data active means inhibition above about 60%
Target sequence (Q8TCT1 whole entry, looked up): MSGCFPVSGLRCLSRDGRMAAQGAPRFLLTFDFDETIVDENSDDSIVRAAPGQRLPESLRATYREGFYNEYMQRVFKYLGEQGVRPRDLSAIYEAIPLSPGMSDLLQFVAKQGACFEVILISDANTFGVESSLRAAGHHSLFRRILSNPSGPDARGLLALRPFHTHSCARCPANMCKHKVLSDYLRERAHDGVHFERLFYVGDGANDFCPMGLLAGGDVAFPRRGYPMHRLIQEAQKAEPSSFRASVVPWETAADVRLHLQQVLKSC
YIC counter: YIC intramolecular FRET probe signal interference, dose response, counter-screen for RanGTP-importin-beta inhibitor project, biochemical, fluorescence FRET | shares compounds with RanGTP-Imp inh | Purified YIC probe, intramolecular FRET ratio YFP/CFP | IC50, µM | hit rate 40% among 1,000;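 active means fitted half-maximal inhibitory concentration no more than tenfold above the top dose tested; inconclusive means flat fit with 30 to 70% activity, or poor fit; inactive means half-maximal concentration beyond tenfold above the top dose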
An asterisk follows results filed as active; ? = inconclusive; nt = not tested or not shown. Only some compounds are listed: those with a hit (about 3.4% of all), similar ones and a draw of the others.

SMILES | Wee1 stabilizer | HMGR II inh | RanGTP-Imp inh | Runt-SMMHC FRET | Runt-CBFb FRET | PHOSPHO1 inh | YIC counter
CCn1c(SCC(=O)N(Cc2ccccc2)C2CCS(=O)(=O)C2)nc2ccccc2c1=O (centres undefined) | 3.0 | -1.4 | 20.2* | -0.2 | -1.6 | 62.7* | >50
N#Cc1cccc(NC(=O)Cn2cnc(S(=O)(=O)N3CCCC3)c2)c1 | nt | nt | ? | nt | nt | 49.6 | nt
CCOc1ccc(N2CC(C(=O)NCc3nnnn3-c3ccc(C)c(C)c3)CC2=O)cc1 (centres undefined) | nt | nt | 0.9 | nt | nt | 17.1 | nt
COc1ccc(Cl)cc1S(=O)(=O)Nc1noc2ccccc12 | nt | nt | 15.7* | nt | nt | 24.1 | >50
CC(C)(C)C(=O)NC(=S)Nc1ccc(S(=O)(=O)Nc2nccs2)cc1 | 0.2 | 3.1 | 17.5* | -11.8 | 2.7 | 24.6 | >50
N=c1c(S(=O)(=O)c2ccc(Cl)cc2)cc2c(=O)n3ccccc3nc2n1Cc1cccnc1 | nt | nt | 32.9* | nt | nt | 7.6 | ?
Nc1nonc1-n1nnc(C(=O)N/N=C/c2ccccc2)c1CSc1ccc(Cl)cc1 | 4.6 | -6.7 | 17.3* | -4.5 | 1.1 | -6.9 | >50
CCNC(=S)NNC(=O)c1cc(C)on1 | 2.0 | -4.2 | 1.3 | 1.8 | -1.1 | 29.8 | nt
NC(=O)c1ccccc1NC(=O)/C=C/c1ccc(Cl)cc1 | 1.8 | -8.4 | 22.7* | 1.2 | 0.7 | -10.3 | >50
COc1ccccc1NC(=O)c1cc2ccccc2nc1C | -3.6 | 0.6 | 22.6* | 0.7 | -0.3 | 20.3 | >50
CCOC(=O)N1CCN(c2cc(=O)n(C3CCCCC3)c(=O)[nH]2)CC1 | -1.6 | -1.6 | 18.8* | -0.6 | 5.0 | -6.6 | >50
CCOC(=O)C1=C(N)Oc2ccc3ccccc3c2C1c1ccc(O)c(OC)c1 (centres undefined) | nt | nt | 29.2* | nt | nt | 36.0 | >50
CN1C(=O)C(C)(C)c2cc(S(=O)(=O)N3CCCC(C(=O)NCc4ccc(Cl)cc4)C3)ccc21 (centres undefined) | nt | nt | 4.1 | nt | nt | 15.1 | nt
Cc1onc(-c2ccccc2)c1C(=O)N1CCN(S(=O)(=O)c2ccc(OC(F)(F)F)cc2)CC1 | nt | nt | 7.1 | nt | nt | -5.9 | nt
CCC1SC2=NC(C)=C(C(=O)OCCOC)C(c3ccc(C(=O)OC)cc3)N2C1=O (centres undefined) | -1.3 | -5.2 | -2.7 | -0.8 | -5.5 | -8.5 | nt
CCCCCC(=O)N1CC2(C)CN(C(=O)CCCCC)CC(C)(C1)C2=O | -0.5 | 0.5 | -0.2 | 3.5 | -0.4 | -0.4 | nt
COC(=O)c1sccc1NC(=O)c1csc(C)c1 | 0.8 | -3.4 | 19.1* | 6.1 | -0.6 | 10.6 | >50
O=c1[nH]c2cc(Br)cnc2nc1/C=C(\O)c1ccc(F)cc1 | -2.3 | -5.5 | 17.7* | -19.2 | 21.3 | 11.5 | >50
CC1=NC(Nc2nc(C)c3ccccc3n2)=NC(C)(C)C1 | -1.3 | 0.9 | 29.5* | 4.6 | 1.0 | 37.3 | >50
C=CCNC(=O)C1CCN(c2ccc(S(=O)(=O)N3CCOCC3)cc2[N+](=O)[O-])CC1 | 1.5 | -1.9 | -1.7 | -3.2 | -2.2 | 34.2 | nt
Cc1ccc(C2C(C#N)=C(N)N(c3cccnc3)C3=C2C(=O)CCC3)c(C)c1 (centres undefined) | -2.7 | 1.2 | 29.6* | -0.8 | 4.5 | 39.4 | >50
COc1ccc(/C=C(\C#N)C(=O)N2COCC2(C)C)cc1 | nt | nt | 7.3 | nt | nt | nt | nt
CN(C(=O)COC(=O)c1c2c(nc3ccccc13)CCCC2)c1c(N)n(Cc2ccccc2)c(=O)[nH]c1=O | nt | nt | 1.8 | nt | nt | nt | nt
COc1cc(C(=O)NCCNc2nc3cc(C)ccc3cc2C#N)cc(OC)c1OC | nt | nt | 17.4* | nt | nt | 45.3 | 29.5*
Cc1ccc(N=Cc2cc3c(cc2[N+](=O)[O-])OCO3)cc1[N+](=O)[O-] | nt | nt | 20.4* | nt | nt | nt | >50
SMILES | Wee1 stabilizer | HMGR II inh | RanGTP-Imp inh | Runt-SMMHC FRET | Runt-CBFb FRET | PHOSPHO1 inh | YIC counter
CN(C)c1ccc(C(=S)N2CCCCC2)cc1Br | -1.5 | -3.0 | ? | -1.1 | -0.5 | -1.3 | nt
CNC(=O)NC(=O)CSc1nnc(-c2ccco2)n1-c1ccccc1 | nt | nt | 1.6 | nt | nt | 25.3 | nt
CCN1CCc2c(sc(NC(=O)c3ccc(S(=O)(=O)N4CCOCC4)cc3)c2C(=O)OC)C1 | 1.8 | -2.7 | 3.4 | 14.2 | -0.9 | -19.0 | nt
CC1=C(C(=O)Nc2ccccc2)C(c2ccccc2[N+](=O)[O-])NC(=O)N1 (centres undefined) | 0.7 | -2.6 | 1.3 | -116.2 | -32.4 | 22.6 | nt
COc1ccccc1NC(=O)c1ccc2nc(C)c(C)nc2c1 | nt | nt | 5.6 | nt | nt | 23.3 | nt
COc1ccc(C(=O)Nc2nc3ccccc3[nH]2)cc1 | nt | nt | 0.8 | nt | nt | 14.6 | nt
COc1ccc(Cc2nc(-c3cccs3)no2)cc1OC | 1.7 | -0.2 | -1.3 | -2.0 | 0.1 | -11.0 | nt
COc1cccc(CN2CCN(Cc3cccc(Br)c3)CC2)c1OC | nt | nt | 0.7 | nt | nt | 15.6 | nt
CCC(C)NC(=O)c1oc2ccc(S(=O)(=O)N3CCC4(CC3)OCCO4)cc2c1C (centres undefined) | nt | nt | 3.3 | nt | nt | 31.0 | nt
O=C(CCCn1c(=S)[nH]c2ccsc2c1=O)NCCc1ccccc1 | nt | nt | 3.0 | nt | nt | 1.5 | nt
CCOCCCNC(=O)c1cc(-c2ccc(Br)s2)nc2ccccc12 | nt | nt | 19.3* | nt | nt | -7.4 | 27.9*
CCOc1ccc(C)cc1S(=O)(=O)Nc1ccc(Cl)cn1 | -3.4 | -1.2 | 18.6* | 3.4 | -1.8 | 26.3 | >50
Cn1cnc(S(=O)(=O)N2CCN(c3ccc(Cl)cc3)CC2)c1 | nt | nt | 17.6* | nt | nt | 52.9 | >50
Cc1ccc(NC(=O)C2CCN(S(=O)(=O)c3ccc(Cl)c(C(F)(F)F)c3)CC2)nc1 | nt | nt | 20.1* | nt | nt | nt | >50
COCCNC(=S)N1CCCN(c2nc3cc(C)ccc3cc2C#N)CC1 | nt | nt | 17.6* | nt | nt | nt | 30.6*
COc1ccc(CCNC(=O)c2ccc3c(SCC(=O)O)c4c(nc3c2)CCCC4)cc1OC | 1.3 | -1.1 | -2.7 | -3.4 | -2.4 | -17.9 | nt
O=C1SC(SCc2ccccc2)=N/C1=C\c1ccco1 | -2.6 | 0.3 | 0.4 | -0.2 | 12.1 | 2.2 | nt
Cc1c(O)c(CN2CCCCC2)cc2c3c(c(=O)oc12)CCC3 | -1.2 | -1.7 | 36.8* | 58.5* | 90.1* | 15.8 | 13.9*
Cn1c(SCc2cccc([N+](=O)[O-])c2)nc2c(c1=O)SCC2 | 2.7 | -4.0 | 16.0* | -0.6 | -0.1 | 19.5 | >50
CC(C)C(NS(=O)(=O)c1ccccc1)C(=O)N1CCN(C(=O)c2ccco2)CC1 (centres undefined) | nt | nt | -2.4 | nt | nt | -2.0 | nt
